According to ChEMBL document CHEMBL1144149, “DNA polymerase beta inhibitors from Tetracera boiviniana” (J Nat Prod, 1999):

Experiments:
[1] = Cytotoxicity against mouse P388D1 cells at 10 uM after 6 hrs by trypan blue exclusion assay; type: functional
Summary of the method: (§1)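 P-388D1 suspension cells were grown in DMEM (4500 mg glucose/L) with 10% donor horse serum and antibiotics at 37 °C in 5% CO2. Cells at ca. 5 × 10^5 cells/mL were stabilized for 1 h, then exposed to compound alone or together with 75 nM bleomycin (blenoxane) for 6 h. Final DMSO was 0.25%. Viability was read by trypan blue exclusion as % of control.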

[2] = target: DNA polymerase beta (Rattus norvegicus) (UniProt P06766); details: 10 ug/mL
[3] = tested on: P388D1; assay: Potentiation of 75 nM bleomycin induced cytotoxicity in mouse P388D1 cells at 10 uM assessed as cell viability after 6 hrs by trypan blue exclusion assay; type: functional; summary of the method: as §1
[4] = target: DNA polymerase beta (Rattus norvegicus) (UniProt P06766); details: 50 ug/mL

SMILES: C=C(C)[C@@H]1CC[C@]2(C(=O)O)CC[C@]3(C)[C@H](CC[C@@H]4[C@@]5(C)CC[C@H](O)C(C)(C)[C@@H]5CC[C@]43C)[C@@H]12 [BETULINIC ACID]
- Activity [1]: 99%
- inhibition [2]: 63%
- Activity [3]: 70%
- inhibition [4]: 96%
